# Sampled rows, rich in hits. Any-hit rate of the full collection: about 6.4%.
# H69AR inhibit: growth inhibitors of human H69AR lung tumor cells. H69AR lung tumor viability, ATP luminescence, 72 h; stronger effect = lower value. viability, % at 10 µM. actives 6% (n = 85,000);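 active means viability at or below 40%; inactive means viability above 40%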;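 further: multidrug resistant small cell line overexpressing MRP-1 efflux transporter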
# Fibroblast inh: blocks proliferation of human lung fibroblasts. LL 47 human lung fibroblast viability, ATP luminescence; stronger effect = lower value. actives 1.1% (n = 85,000). AID 719. viability, % at 10 µM;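 active means viability at or below 50% in the single dose screen; inactive means viability above 50%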;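 further: compound exposure lasted 72 h before the ATP readout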
#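 Benchmarks: Cell-only wells, no compound | Test system: LL 47 human lung fibroblasts, passage 12 or lower | Input: 1,150 cells/well | Measured by: CellTiter-Glo luminescence measuring cellular ATP | Medium: IMEM, 15% FBS supplement | Schedule: Overnight attachment after seeding, then 72 h compound exposure at 37 °C | Doses: Compound addition at 0.1% DMSO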
# tolC growth inh: growth inhibitors of E. coli BW25113 tolC mutant; OD615; growth inhibition, % at 10 µM (by protocol); actives 2.2% (n = 65,000);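 active means growth inhibition at or above a cutoff equal to the mean over every tested compound plus 3 SD, cut at about 60% in these data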;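 further: growth measured after 20 h incubation at 37 °C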
#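 System: E. coli ΔtolC::kan strain BW25113; Buffer or medium: LB broth supplemented with 50 µg/mL kanamycin; Compound: 10 µM final, single dose; Incubation: bacterial growth with compound for 20 h at 37 °C; Signal: A615 absorbance measurement; Evaluation: growth inhibition in percent.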
# HUVEC prolif 384: human endothelial cell proliferation inhibition; HUVEC proliferation, CellTiter-Glo luminescence, 72 h; stronger effect = lower value; viability, % at 10 µM (by protocol); actives 1.1% (n = 86,000);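 active means viability at or below 30%; inactive means viability above 30%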
# Ecoli WT expand: E. coli BW25113 growth inhibition, expanded screen. growth inhibition, % at 100 µM. actives 0.15% (n = 98,000). OD600 absorbance. AID 710;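 active means growth inhibition above about 50% at one test dose, limit read from the data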;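 further: growth measured after 20 h incubation at 37 °C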
# Jurkat tox 60K: cytotoxic compounds reducing Jurkat cell viability; actives 1.2% (n = 56,000); Jurkat E6.1 viability, ATP luminescence, 48 h; inhibition, % at 4 µM;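 active means inhibition above the mean inhibition of all tested compounds plus 3 SD, cut at about 28% in these data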
# A number is an active result; i = inactive; nt = not tested or not shown.
SMILES,H69AR inhibit,Fibroblast inh,tolC growth inh,HUVEC prolif 384,Ecoli WT expand,Jurkat tox 60K
Cc1cnc(NC(=O)CSc2nnc(Cc3ccccc3)n2C)s1,i,i,i,i,i,i
COc1ccc(N2CCN(c3oc(COc4ccccc4)nc3C#N)CC2)cc1,i,i,i,i,i,nt
CCCn1c(SCC(=O)Nc2nc3c(s2)CCCC3)nc2c1c(=O)n(C)c(=O)n2C,31.6,i,i,i,i,i
COc1cc(C(=O)Nc2ccc(N(C)C)cc2)cc(OC)c1OC,33.4,i,i,i,i,i
CCCn1c(=S)[nH]c2cc(OC)c(OC)cc2c1=O,35,i,nt,i,i,nt
CN1CCN(c2ccccc2NC(=O)c2cccc(OCc3ccccc3)c2)CC1,11,i,i,8.2,i,i
COc1nnnc2c1sc1nc(N3CCOCC3)c3c(c12)CC(C)(C)OC3,i,i,i,i,nt,nt
Cn1c(SC2=CS(=O)(=O)c3ccccc32)nc2ccccc21,0.6,2.2,i,i,i,73
Cn1c(NC(=O)c2ccccc2)c(-c2ccccn2)c(=O)c2ccccc21,i,i,nt,i,i,nt
CCCCOc1ccc(-c2c(C#N)c(N)nc(SCC(N)=O)c2C#N)cc1,35,nt,70,i,i,i
CCOc1ccc(CCNS(=O)(=O)c2cccc3nsnc23)cc1OCC,i,i,i,i,i,i
COc1cccc(C(=O)Nc2cccc(-c3nnc(-c4ccccc4)o3)c2)c1,17.4,nt,i,i,nt,i
Cc1ccc(C(=O)C(C)Oc2cccc(NC(=O)c3ccco3)c2)cc1 (stereo not drawn),i,i,nt,i,nt,nt
COc1ccc(OC)c(-c2cc(C(=O)Nc3cc(C)on3)no2)c1,i,i,i,i,i,i
Cc1nc(NCc2ccco2)c2c(C)c(C)sc2n1,33.7,26.9,nt,3.5,i,nt
Cc1ccc2c(c1)nnn2C1CCN(S(=O)(=O)c2ccc(C(=O)N3C(C)CCCC3C)cc2)CC1 (stereo not drawn),21,i,i,i,i,43
O=C(NCc1ccco1)c1ccc(Cn2c(=O)c3ccccc3n(Cc3cccc(Cl)c3)c2=O)cc1,31,i,nt,i,i,nt
CCOc1ccc(N2CC(C(=O)OCC(=O)NCc3ccccc3)CC2=O)cc1 (stereo not drawn),nt,nt,nt,nt,i,nt
c1ccc(-c2ccc(-c3nc(-c4ccccn4)no3)cc2)cc1,34.1,42.4,i,i,i,nt
O=c1cc(C(F)F)oc2c1ccc1ccccc12,i,nt,i,i,i,i
COc1ccc(NC(=O)c2cc(CN3C(=O)c4ccccc4C3=O)ccc2OC)cn1,17,nt,i,i,i,i
O=C(c1cccc(F)c1)N1CCN(c2cccc(Cl)c2)CC1,18,i,i,i,i,80
COc1ccc(-c2[nH]c(-c3ccc(F)cc3)nc2SCC(=O)NCc2ccco2)cc1OC,39,i,i,i,i,i
COCCCNc1nc2c(c(=O)n(C)c(=O)n2C)n1Cc1cccc(OC)c1,i,i,i,i,i,nt
CCC(C)NS(=O)(=O)c1ccc(OC)c(Cl)c1Cl (stereo not drawn),nt,nt,nt,nt,i,nt
SMILES,H69AR inhibit,Fibroblast inh,tolC growth inh,HUVEC prolif 384,Ecoli WT expand,Jurkat tox 60K
CCn1c(=O)c2c3c(sc2n2c(SCc4ccc(F)cc4)nnc12)CCCC3,15.6,i,i,i,nt,nt
O=C(OCn1ncc(Cl)c(Cl)c1=O)c1cccc(C(F)(F)F)c1,nt,nt,nt,nt,i,nt
CCOc1ccc(-n2nc3ccc(NC(=O)c4ccc5c(c4)OCCO5)cc3n2)cc1,13.2,28.5,nt,i,nt,nt
CCOCCOC(=O)c1ccc(-n2cncn2)nc1,i,i,nt,i,i,nt
CCN(CC)c1ccc(/C=c2/sc3nnc(-c4ccccc4C)n3c2=O)cc1,20,i,nt,i,i,nt
CCOCc1cnc(C)nc1NCC(=O)c1c(C)n(C)c2ccc(OC)cc12,34,i,i,i,i,i
CCCCCCn1c(C)nc2c(c1=O)c1nc3ccccc3nc1n2/N=C/c1ccco1,3.8,i,nt,18,i,nt
CCNc1nc(NC(C)(C)C)nc(N(C#N)CC)n1,33,i,i,i,i,i
Cc1nn(C)c(Oc2ccccc2)c1CCNS(=O)(=O)c1ccccc1,nt,nt,nt,nt,i,nt
O=C1C2=C(Nc3ccccc3SC2c2ccco2)c2ccccc21 (stereo not drawn),i,i,100,i,i,i
CCOC(=O)N1CC=C2C(C#N)=C(N)C(C#N)(C#N)[C@H](c3cccs3)C2C1 (stereo partly drawn),37,i,nt,i,nt,nt
CC(C)NC(=O)c1noc2cc([N+](=O)[O-])ccc12,nt,nt,nt,nt,i,nt
COc1cccc(Cn2c(Oc3ccccc3)nc3c2c(=O)n(C)c(=O)n3C)c1,nt,nt,i,nt,i,nt
Clc1ccc(-c2csc3ncnc(NCCN4CCOCC4)c23)cc1,i,i,nt,i,i,nt
CCOC(=O)Cc1csc(NC(=O)c2cc3c(s2)CCCC3)n1,i,i,nt,i,i,nt
O=C(CCCSc1nc(-c2ccco2)cc(C(F)(F)F)n1)Nc1ccc2c(c1)OCO2,i,i,79,i,i,i
Cc1nn2c(=O)cc(CSc3nc4ccccc4[nH]3)nc2s1,i,i,i,i,i,i
CCCn1nc(NC(=O)c2cccs2)c2cc3ccccc3nc21,i,i,nt,i,i,nt
O=C(c1ccc(CN2CCOCC2)cc1)N1CCN(c2ccccc2)CC1,i,i,nt,i,nt,nt
COC(=O)c1ccc(N2CCN(C)CC2)c(NC(=O)c2cc3ccccc3o2)c1,i,i,i,i,i,i
N#CC1=C2SCN(Cc3ccco3)CN2C(=O)CC1c1cccc2ccccc12 (stereo not drawn),i,i,i,i,i,i
O=C(Nc1ccc2oc(Cc3ccc(Cl)cc3)nc2c1)c1cccnc1,36,i,69,i,i,34
O=C(Nc1nc2ccccc2s1)C1CC(=O)N(c2ccc(F)cc2)C1 (stereo not drawn),i,i,nt,i,i,nt
CC(C)(C)n1nnnc1C(c1cccnc1)N(Cc1ccccc1)Cc1cccs1 (stereo not drawn),6.6,i,nt,i,i,nt
O=C(CSc1nnc(COc2ccccc2)n1Cc1ccco1)c1ccc(F)cc1,39,i,i,i,i,i
SMILES,H69AR inhibit,Fibroblast inh,tolC growth inh,HUVEC prolif 384,Ecoli WT expand,Jurkat tox 60K
C/C(=N\O)c1ccc2c3ccccc3n(C)c2c1,i,i,i,24,i,i
Cc1c(C(=O)N2CCC(C)CC2)sc2ncnc(N3CCN(c4ccccc4)CC3)c12,nt,nt,nt,nt,i,nt
c1ccc(OCCCCn2cnc3ccccc32)cc1,i,i,i,i,i,32.6
N=c1c(S(=O)(=O)c2ccccc2)cc2c(=O)n3ccccc3nc2n1Cc1ccco1,10.9,i,i,i,i,i
COc1ccc(NC(=O)C2CC(=O)N(C)C(=Nc3ccc4c(c3)OCO4)S2)cc1 (stereo not drawn),30,i,i,i,i,i
C/C=C/C(=O)OCC(=O)Nc1nc2ccc(C)cc2s1,29,i,nt,i,i,nt
NC(=O)c1c(NC(=O)CSc2nnc(-c3ccccc3)n2CC2CCCO2)sc2c1CCC2 (stereo not drawn),33,i,i,i,i,i

# Compound activity deposited in PubChem by several laboratories.
